One series deals with FhuD2 Y256F (S. aureus). The series can be described thus: other fluorescence titration.
The target in the next series is T1, R175A N-His6-FhuD2 (Staphylococcus aureus, UniProt Q7BGA5, R199A).
T1 sequence (Q7BGA5 25-302 R199A): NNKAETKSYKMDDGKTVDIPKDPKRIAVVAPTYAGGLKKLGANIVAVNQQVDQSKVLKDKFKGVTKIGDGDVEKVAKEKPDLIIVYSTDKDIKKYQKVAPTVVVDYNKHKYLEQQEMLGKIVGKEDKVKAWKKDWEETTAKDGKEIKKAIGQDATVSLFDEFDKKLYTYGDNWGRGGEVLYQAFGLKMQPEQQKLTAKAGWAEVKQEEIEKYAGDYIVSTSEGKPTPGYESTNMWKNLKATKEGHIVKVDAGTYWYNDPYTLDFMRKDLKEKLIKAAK
Briefly: Intrinsic Trp fluorescence quenching binding assay, FhuD2 mutant R175A. The arrangement: species or system S. aureus. The note with it: FhuD2 variant R175A.

The next series addresses T2, Y169F N-His6-FhuD2 (Staphylococcus aureus, UniProt Q7BGA5, Y193F).
T2 sequence (Q7BGA5 25-302 Y193F): T1 sequence (Q7BGA5 25-302 R199A)
Briefly: Intrinsic Trp fluorescence quenching binding assay, FhuD2 mutant Y169F. The arrangement: species or system S. aureus. To be noted: FhuD2 variant Y169F.

A further series concerns the target T3, Y167F N-His6-FhuD2 (Staphylococcus aureus, UniProt Q7BGA5, Y191F).
T3 sequence (Q7BGA5 25-302 Y191F): T1 sequence (Q7BGA5 25-302 R199A)
Briefly: Intrinsic Trp fluorescence quenching binding assay, FhuD2 mutant Y167F. The arrangement: species or system S. aureus. The note with it: FhuD2 variant Y167F.

The conditions of series [1]: 25 °C; cited from earlier work.
Another series deals with T4, Y254F N-His6-FhuD2 (Staphylococcus aureus, UniProt Q7BGA5, Y278F).
T4 sequence (Q7BGA5 25-302 Y278F): T1 sequence (Q7BGA5 25-302 R199A)
Briefly: Intrinsic Trp fluorescence quenching binding assay, FhuD2 mutant Y254F. Details: species or system S. aureus. To be noted: FhuD2 variant Y254F.

The target in a further series is T5, W255A N-His6-FhuD2 (Staphylococcus aureus, UniProt Q7BGA5, W279A).
T5 sequence (Q7BGA5 25-302 W279A): T1 sequence (Q7BGA5 25-302 R199A)
The series can be described thus: Intrinsic Trp fluorescence quenching binding assay, FhuD2 mutant W255A. To be noted: FhuD2 variant W255A. Details: species or system S. aureus.

A further series concerns the target T6, W173A N-His6-FhuD2 (Staphylococcus aureus, UniProt Q7BGA5, W197A).
T6 sequence (Q7BGA5 25-302 W197A): T1 sequence (Q7BGA5 25-302 R199A)
The series can be described thus: Intrinsic Trp fluorescence quenching binding assay, FhuD2 mutant W173A. Details: species or system S. aureus. To be noted: FhuD2 variant W173A.

A further series has as its target Y256F (Staphylococcus aureus, UniProt Q7BGA5, Y280F). Briefly: Intrinsic Trp fluorescence quenching. Format: binding. To be noted: read-out: app Kd; SD, n = 2.
In the next series the target is Y106F (Staphylococcus aureus, UniProt Q7BGA5, Y130F). Briefly: Intrinsic Trp fluorescence quenching. Format: binding. To be noted: read-out: app Kd; SD, n = 2.
The target of series [2] is T7, FhuD2 (Staphylococcus aureus, UniProt Q7BGA5). Briefly: Intrinsic Trp fluorescence quenching. Format: binding. To be noted: read-out: app Kd; SD, n = 2.
Another series addresses W255A (Staphylococcus aureus, UniProt Q7BGA5, W279A). The series can be described thus: Intrinsic Trp fluorescence quenching. Format: binding. To be noted: read-out: app Kd; SD, n = 2.
In a further series the target is Y169F (Staphylococcus aureus, UniProt Q7BGA5, Y193F). The series can be described thus: Intrinsic Trp fluorescence quenching. Format: binding. The note with it: read-out: app Kd; SD, n = 2.
A further series concerns the target W173A (Staphylococcus aureus, UniProt Q7BGA5, W197A). Briefly: Intrinsic Trp fluorescence quenching. Format: binding. The note with it: read-out: app Kd; SD, n = 2.
A further series concerns the target R175A (Staphylococcus aureus, UniProt Q7BGA5, R199A). The series can be described thus: Intrinsic Trp fluorescence quenching. Format: binding. To be noted: read-out: app Kd; SD, n = 2.
Series [3] in a line: Apparent KFe measurement by EDTA competition assay. It is filed as physicochemical. To be noted: 1.2 equiv EDTA, HEPES buffer pH 7.4. An outline of the steps:
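Ferric siderophore (ferrioxamine B or E) treated with 1.2 equiv EDTA, with or without stoichiometric FhuD2. Remaining ferric siderophore is followed continuously by absorbance at 427 nm and expressed as relative percentage remaining. Apparent log KFe is calculated from the decay plots. At least two independent trials are run, with standard deviations reported.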

For another series, the target named is Y254F (Staphylococcus aureus, UniProt Q7BGA5, Y278F). Briefly: Intrinsic Trp fluorescence quenching. It is filed as binding. The note with it: read-out: app Kd; SD, n = 2.
Another series addresses Y106F N-His6-FhuD2 (Staphylococcus aureus, UniProt Q7BGA5, Y130F). The series can be described thus: Intrinsic Trp fluorescence quenching binding assay, FhuD2 mutant Y106F. The arrangement: species or system S. aureus. To be noted: FhuD2 variant Y106F.
In another series the test system is SBPs (FhuD2 or YxeB). Format: biochemical, S. aureus and B. subtilis. To be noted: SBP-catalyzed exchange, FhuD2 and YxeB. An outline of the steps:
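Truncated SBPs (FhuD2 or YxeB), each expressed with an N-terminal His6 tag in place of the signal peptide, at 100 nM with 4 μM ferric donor (FOB, FOE or human holo-transferrin). Started by adding 2 μM DFO-NBD probe, then fluorescence followed continuously (ex 475 nm; em 565 nm). Percent change in relative emission taken at 15 min against a matching no-SBP reaction.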

For a further series, the target named is Y256F N-His6-FhuD2 (Staphylococcus aureus, UniProt Q7BGA5, Y280F). The series can be described thus: Intrinsic Trp fluorescence quenching binding assay, FhuD2 mutant Y256F. Details: species or system S. aureus.
The target of series [4] is T7, FhuD2. Briefly: Intrinsic Trp fluorescence quenching. It is filed as binding. To be noted: read-out: app Kd; SD, n = 2; cited from earlier work.
Another series addresses N-His6-FhuD2 (Staphylococcus aureus, UniProt Q7BGA5). The series can be described thus: Intrinsic Trp fluorescence quenching binding assay, wild-type N-His6-FhuD2. The arrangement: species or system S. aureus. An outline of the steps: (§1)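 Purified SBP constructs, truncated with an N-terminal His6 tag replacing the signal peptide. Binding of the fluorescent desferrioxamine probe, in metal-free and ferric forms, was read as quenching of the protein's intrinsic Trp fluorescence.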

A further series has as its target N-His6-YxeB (Bacillus subtilis, UniProt P54941). Briefly: Intrinsic Trp fluorescence quenching binding assay, wild-type N-His6-YxeB. Details: species or system B. subtilis. In a few lines:
as §1

Series [5] has as its system FhuD2. The series can be described thus: FhuD2-catalyzed iron exchange from holo-Tf to DFO-NBD with additives. It is filed as biochemical, S. aureus. To be noted: 25 mM additive, 4 μM holo-Tf, 2 μM DFO-NBD. In a few lines: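 FhuD2 is a truncated S. aureus construct with the N-terminal signal peptide replaced by an N-terminal His6 tag, used at 100 nM with holo-transferrin as iron donor. The reaction is started by adding the DFO-NBD probe, and fluorescence (ex 475 nm, em 560 nm) is monitored continuously. Quenching is expressed as percentage change relative to a control containing DFO-NBD and FhuD2 without iron donor.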

“Also recorded” adds a separate entry of the source. Like-named read-outs stand apart in the source and are kept apart here.

N-His6-YxeB, sequence (P54941 21-321): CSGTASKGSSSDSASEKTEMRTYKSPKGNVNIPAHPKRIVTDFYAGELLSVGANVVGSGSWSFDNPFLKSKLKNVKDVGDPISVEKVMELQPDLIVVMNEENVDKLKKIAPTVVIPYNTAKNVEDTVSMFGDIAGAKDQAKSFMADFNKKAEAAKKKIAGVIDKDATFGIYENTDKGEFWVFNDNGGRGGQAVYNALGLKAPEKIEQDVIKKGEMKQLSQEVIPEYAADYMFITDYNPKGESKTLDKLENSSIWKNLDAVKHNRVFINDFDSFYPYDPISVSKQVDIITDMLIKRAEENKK
human holo-transferrin, sequence (P02787 20-698): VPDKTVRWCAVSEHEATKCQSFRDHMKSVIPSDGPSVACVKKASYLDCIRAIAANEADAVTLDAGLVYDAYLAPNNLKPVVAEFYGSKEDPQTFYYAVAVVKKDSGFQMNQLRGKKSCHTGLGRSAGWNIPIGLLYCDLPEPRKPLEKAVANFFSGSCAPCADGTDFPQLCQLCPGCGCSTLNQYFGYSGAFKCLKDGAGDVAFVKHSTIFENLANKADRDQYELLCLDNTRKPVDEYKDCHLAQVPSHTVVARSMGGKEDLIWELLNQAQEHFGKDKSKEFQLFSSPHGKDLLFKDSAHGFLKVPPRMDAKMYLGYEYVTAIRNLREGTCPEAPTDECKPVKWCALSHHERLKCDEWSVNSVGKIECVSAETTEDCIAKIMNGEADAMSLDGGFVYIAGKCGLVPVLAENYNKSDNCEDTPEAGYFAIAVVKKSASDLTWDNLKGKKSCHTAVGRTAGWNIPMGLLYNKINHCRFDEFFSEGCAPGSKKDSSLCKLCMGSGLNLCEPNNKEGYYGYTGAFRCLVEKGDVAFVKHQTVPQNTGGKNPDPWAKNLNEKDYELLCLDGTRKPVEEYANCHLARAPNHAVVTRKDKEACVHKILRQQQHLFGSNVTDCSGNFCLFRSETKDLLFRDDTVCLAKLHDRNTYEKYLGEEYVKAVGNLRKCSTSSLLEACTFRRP

Consider “human holo-transferrin (from UniProt P02787 20-698) (natural protein)”, for which, in the series with FhuD2 Y256F (S. aureus), the Kd was determined as 70 nM.

For “transferrin: human ferric holo-transferrin, host iron source and iron donor substrate”, the Kd in the series with R175A N-His6-FhuD2 (read-out: app Kd) amounted to 110 ± 30 nM; with Y169F N-His6-FhuD2 (read-out: app Kd), 110 ± 20 nM; with Y167F N-His6-FhuD2 (read-out: app Kd) it was 80 ± 20 nM; in the series with Y254F N-His6-FhuD2 (read-out: app Kd), 90 ± 20 nM; in the series with W255A N-His6-FhuD2 (read-out: app Kd), 110 ± 80 nM; with W173A N-His6-FhuD2 (read-out: app Kd) it was 140 ± 30 nM. Also, in series [1], the “log KFe” value is “≈ 22”.

On to `O=C1CCC(=O)N(O)CCCCCNC(=O)CCC(=O)N(O)CCCCCNC(=O)CCC(=O)N(O)CCCCCN1.[Fe+3]` [FOE, ferrioxamine E], for which the Kd on Y256F came out at 40 ± 20 nM; on Y106F, 80 ± 10 nM; on FhuD2 [2] it was 50 ± 6 nM; at W255A, 30 ± 9 nM; at Y169F it was 20 ± 2 nM; on W173A it was 90 ± 30 nM.

For `CC(=O)N([O-])CCCCCNC(=O)CCC(=O)N([O-])CCCCCNC(=O)CCC(=O)N([O-])CCCCCN.[Fe+3]` [FOB, ferrioxamine B], the Kd came out at 60 ± 10 nM on Y256F; 30 ± 9 nM at R175A; 40 ± 9 nM at Y169F N-His6-FhuD2 (read-out: app Kd); 40 ± 8 nM on Y106F; 10 ± 2 nM at Y254F; 40 ± 6 nM at Y167F N-His6-FhuD2 (read-out: app Kd). In addition, the Kd at Y106F N-His6-FhuD2 (read-out: app Kd) was 40 ± 8 nM; at Y256F N-His6-FhuD2 (read-out: app Kd, FhuD2 variant Y256F), 60 ± 10 nM; at Y254F N-His6-FhuD2 (read-out: app Kd), 10 ± 2 nM; at Y169F, 40 ± 9 nM; at FhuD2 [4], 30 ± 6 nM; at W255A N-His6-FhuD2 (read-out: app Kd), 60 ± 50 nM. Also, the Kd at W173A N-His6-FhuD2 (read-out: app Kd) came out at 60 ± 8 nM. The results for the “apparent log KFe” value in series [3] (1:1 stoichiometric complex with FhuD2) and in series [3] (no FhuD2) were 28.5 ± 0.1 and 30.3 ± 0.4, respectively. In addition, the “ability to serve as ferric iron donor to DFO-NBD” value with SBPs (FhuD2 or YxeB) was “serve as a donor of ferric iron; also recorded: serve as iron donor substrates”.

As for `CC(=O)N([O-])CCCCCNC(=O)CCC(=O)N([O-])CCCCCNC(=O)CCC(=O)N([O-])CCCCCNc1ccc([N+](=O)[O-])c2nonc12.[Fe+3]` [FO-NBD, ferrioxamine B-2-(4-nitro-2,1,3-benzoxadiazol-7-yl) conjugate], the “apparent log KFe” value in series [3] (no FhuD2) was 30.8 ± 0.3. The “app Kd” value is reported as “nanomolar affinity” at N-His6-FhuD2 (wild-type N-His6-FhuD2 100 nM, TBS buffer pH 7.4, one site binding model) and “nanomolar affinity” on N-His6-YxeB (wild-type N-His6-YxeB 100 nM, TBS buffer pH 7.4, one site binding model).

As for `O=C([O-])O.[Na+]` [NaHCO3], in the series with FhuD2 [5], the “effect on FhuD2-catalyzed exchange of iron from holo-Tf to DFO-NBD” value is “no apparent effect”.

As for `CC(=O)N(O)CCCCCNC(=O)CCC(=O)N(O)CCCCCNC(=O)CCC(=O)N(O)CCCCCN` [DFOB, desferrioxamine B], the Kd at R175A N-His6-FhuD2 (app Kd) was 40 ± 9 nM; on Y169F N-His6-FhuD2 (app Kd), 70 ± 10 nM; at Y167F N-His6-FhuD2 (app Kd) it was 60 ± 9 nM; on Y106F N-His6-FhuD2 (app Kd), 80 ± 20 nM; at N-His6-FhuD2, 90 ± 10 nM; on Y256F N-His6-FhuD2 it was 80 ± 30 nM. Also, the Kd on Y254F N-His6-FhuD2 (app Kd) came to 50 ± 10 nM; at W255A N-His6-FhuD2 (app Kd), 60 ± 20 nM; on N-His6-YxeB it was 30 ± 20 nM; at W173A N-His6-FhuD2 (app Kd) it was 100 ± 50 nM.

The values are drawn from article PMC7181320 (ACS Central Science, 2020).
